Assay results of several laboratories.
Protocols differ between the studies behind these lines.
Target: Serine/threonine-protein kinase 38-like (STK38L, Homo sapiens, UniProt Q9Y2H1)

Structure (SMILES) | test | setting | remaining binding [%]
C[C@@H](c1ccc(-n2cnc3c(N)ncnc32)cc1)N1CCc2nn(C)c(Cc3ccccc3)c2C1=O | binding, competition with immobilised ligand | 0.1 µM | 80
COc1ncc2cc3ccccc3nc2c1C#N | binding, competition with immobilised ligand | 5 µM | 87
C[C@@H]1CCN(c2nccc(-c3cnn4ncccc34)n2)C1 | binding | 1 µM | 100
O=C(c1ccc(Nc2ncc(Cl)c(-c3ccc(Cl)s3)n2)cc1)N1CCC(N2CCCC2)CC1 | binding, competition with immobilised ligand | 1 µM | 84
N[C@@H]1CCN(c2nccc(-c3cnn4ncccc34)n2)C1 | binding | 1 µM | 100
CCN1CCN(Cc2ccc(C(=O)Nc3ccc(C)c(Oc4ccc5c(c4)CC(=O)N5)c3)cc2C(F)(F)F)CC1 | binding, competition with immobilised ligand | 1 µM | 100
Cc1cnn2ncc(-c3ccnc(N(C)C)n3)c2c1 | binding | 1 µM | 100
CC1=C(C#N)[C@@H](c2ccc3[nH]nc(C)c3c2)C(C#N)=C(c2ccc(Cl)cc2)N1 | binding, competition with immobilised ligand | 1 µM | 100
CN(CCCC(F)(F)F)c1nccc(-c2cnn3ncccc23)n1 | binding | 1 µM | 100
COc1ccc2cc(OCC3(C(=O)O)CN(C(=O)c4ccc(F)cc4)C3)ccc2c1 | binding, competition with immobilised ligand | 1 µM | 86
CC1CCCN1c1nccc(-c2cnn3ncccc23)n1 (stereo not shown) | binding | 1 µM | 100
O=S(=O)(NC1CCC(c2cc(F)ccc2F)(S(=O)(=O)c2ccc(Cl)cc2)CC1)C(F)(F)F (stereo not shown) | binding, competition with immobilised ligand | 1 µM | 75
O=C(NCCCN1CCOCC1)c1ccc(Nc2ncc(Cl)c(-c3ccc(Cl)s3)n2)cc1 | binding, competition with immobilised ligand | 1 µM | 82
N#CC1(c2ccccn2)CCN(Cc2cc(C(=O)N3CCCC3)c(=O)n3ccccc23)CC1 | cell-free assay, competition with immobilised ligand | 1 µM | 90
CNC(=O)[C@@H]1CC[C@@H](n2c(-c3ccc4cnccc4c3)nc3ccc(C(=O)NCc4cccc(C(N)=O)c4)cc32)C1 | binding, competition with immobilised ligand | 1 µM | 100
Nc1ncc2c(n1)-c1c([nH]c3ccc(C#CC4CC4)cc13)CCCC2 | binding, competition with immobilised ligand | 1 µM | 100
Cc1cc(C)c(-n2ccn3nc(-c4cccnc4)cc23)cc1NC(=O)c1cc(C#N)cc(S(F)(F)(F)(F)F)c1 | binding, competition with immobilised ligand | 0.1 µM | 98.9
O=C(Nc1c[nH]nc1C(=O)NC1CCNCC1)c1cc(F)cc(F)c1 | binding, competition with immobilised ligand | 1 µM | 93
F[C@@H]1CCN(c2nccc(-c3cnn4ncccc34)n2)C1 | binding | 1 µM | 100
Cc1cnc(Nc2ccc(C(=O)N3CCC(N4CCCC4)CC3)cc2)nc1-c1cc2ccccc2s1 | binding, competition with immobilised ligand | 1 µM | 100
CNC(=O)Nc1ccc2c(c1)[C@@]1(CC2)OC(=O)N(CC(=O)N(Cc2ccc(F)cc2)[C@@H](C)C(F)(F)F)C1=O | binding, competition with immobilised ligand | 1 µM | 67
CN(C)c1nccc(-c2cnc3ncccn23)n1 | binding | 1 µM | 100
